Measurements reported in ChEMBL document CHEMBL1138152, “Design and synthesis of novel hydrazide-linked bifunctional peptides as delta/mu opioid receptor agonists and CCK-1/CCK-2 receptor antagonists” (J Med Chem, 2006).

Tests used:
[1] = target: T1, Delta-type opioid receptor (Homo sapiens, UniProt P41143); experiment: Inhibition of [35S]GTP-gamma-S binding to human delta opioid receptor expressed in CHO cells; type: functional, cell-based
How it was run: (§1)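 CHO-expressed receptor membranes (10 µg) in 50 mM HEPES pH 7.4 with EDTA, 5 mM MgCl2, 30 µM GDP, DTT, 100 mM NaCl, PMSF, BSA and 0.1 nM [35S]GTPγS. Test drug at various concentrations, duplicate or triplicate, 90 min at 30 °C. Nonspecific binding with 10 µM GTPγS.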

[2] = target: Mu-type opioid receptor (Rattus norvegicus) (UniProt P33535); experiment: (§2) Inhibition of [35S]GTP-gamma-S binding to rat mu opioid receptor expressed in CHO cells; type: functional, cell-based; how it was run: as §1
Chain of Mu-type opioid receptor (Rattus norvegicus) (P33535 whole entry): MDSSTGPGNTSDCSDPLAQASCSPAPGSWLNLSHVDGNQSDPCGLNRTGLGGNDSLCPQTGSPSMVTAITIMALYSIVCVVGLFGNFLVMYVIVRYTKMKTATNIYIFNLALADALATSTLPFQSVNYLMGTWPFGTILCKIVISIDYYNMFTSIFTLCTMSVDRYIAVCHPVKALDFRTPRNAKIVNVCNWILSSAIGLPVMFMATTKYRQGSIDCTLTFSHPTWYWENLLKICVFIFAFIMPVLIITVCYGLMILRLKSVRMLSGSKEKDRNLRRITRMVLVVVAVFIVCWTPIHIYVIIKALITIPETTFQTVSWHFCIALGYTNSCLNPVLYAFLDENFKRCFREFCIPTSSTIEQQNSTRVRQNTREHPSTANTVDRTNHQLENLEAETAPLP

[3] = target: T2, Cholecystokinin receptor (Homo sapiens) (UniProt P32239+P32238); experiment: Agonist activity at CCK receptor of guinea pig ileum at 1 uM; type: functional, tissue-based; conditions: Cavia porcellus, target entry is the homologue from another species
How it was run: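 Guinea pig ileum LMMP strips (male Hartley), 20-mL baths, 1 g tension, oxygenated Krebs bicarbonate buffer, 37 °C. Tissue first challenged with 67 mM KCl to set maximal contraction. Test compound added to the bath; agonist activity taken as contraction height as a percentage of the maximal KCl contraction (A50).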

[4] = target: T2, Cholecystokinin receptor (Homo sapiens); experiment: Antagonist activity at CCK receptor by inhibition of CCK8-induced muscle contraction in unstimulated GPI/LMMP; type: functional; conditions: Cavia porcellus; target entry is the homologue from another species
How it was run: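 Male Hartley guinea pig ileum LMMP strips, 1 g tension, oxygenated Krebs bicarbonate buffer, 37 °C; 67 mM KCl sets maximal contractility. Initial noncumulative CCK-8 dose-response curve built. Test compound added without electrical stimulation; 3 min later the CCK-8 curve was rebuilt at an antagonist dose giving about a 3-fold rightward shift. Ke is the antagonist concentration halving CCK-8 activity.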

[5] = target: T1, Delta-type opioid receptor; experiment: Displacement of [3H]DPDPE from human delta opioid receptor expressed in HN9.10 cells; type: cell-based
How it was run: (§3)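 Membranes (50 µg) from HN9.10 neuroblastoma cells stably expressing rat MOR or human DOR. Buffer was 50 mM Tris pH 7.4 with bacitracin, bestatin, captopril, PMSF and 1 mg/mL BSA. Radioligand was [3H]DAMGO (MOR) or [3H]DPDPE (DOR), each 1.0 nM, with 10 test concentrations. Incubated 3 h at 25 °C, in duplicate. Nonspecific binding with 10 µM naloxone. Filtration, then scintillation counting.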

Mu-type opioid receptor [6] = target: T3, Mu-type opioid receptor (Rattus norvegicus, UniProt P33535); experiment: Displacement of [3H]DAMGO from rat mu opioid receptor expressed in HN9.10 cells; type: cell-based; how it was run: as §3
T3 sequence (P33535 whole entry): as above

[7] = target: T4, Cholecystokinin receptor type A (Homo sapiens, UniProt P32238); experiment: Displacement of [125I]CCK8 from human CCK1 receptor expressed in HEK293 cells; type: cell-based
T4 sequence (P32238 whole entry): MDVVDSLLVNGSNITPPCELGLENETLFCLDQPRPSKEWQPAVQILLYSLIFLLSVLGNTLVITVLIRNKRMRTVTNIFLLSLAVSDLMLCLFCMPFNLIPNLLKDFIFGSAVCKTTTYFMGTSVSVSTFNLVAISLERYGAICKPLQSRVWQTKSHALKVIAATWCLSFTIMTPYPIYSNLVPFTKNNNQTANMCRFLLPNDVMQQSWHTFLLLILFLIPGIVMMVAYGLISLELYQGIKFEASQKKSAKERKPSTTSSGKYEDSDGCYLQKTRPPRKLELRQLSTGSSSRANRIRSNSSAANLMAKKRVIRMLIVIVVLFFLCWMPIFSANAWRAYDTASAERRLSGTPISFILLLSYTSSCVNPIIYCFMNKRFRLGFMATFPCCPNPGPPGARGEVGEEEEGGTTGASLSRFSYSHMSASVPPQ

[8] = target: T5, Gastrin/cholecystokinin type B receptor (Homo sapiens, UniProt P32239); experiment: Displacement of [125I]CCK8 from human CCK2 receptor expressed in HEK293 cells; type: cell-based
T5 sequence (P32239 whole entry): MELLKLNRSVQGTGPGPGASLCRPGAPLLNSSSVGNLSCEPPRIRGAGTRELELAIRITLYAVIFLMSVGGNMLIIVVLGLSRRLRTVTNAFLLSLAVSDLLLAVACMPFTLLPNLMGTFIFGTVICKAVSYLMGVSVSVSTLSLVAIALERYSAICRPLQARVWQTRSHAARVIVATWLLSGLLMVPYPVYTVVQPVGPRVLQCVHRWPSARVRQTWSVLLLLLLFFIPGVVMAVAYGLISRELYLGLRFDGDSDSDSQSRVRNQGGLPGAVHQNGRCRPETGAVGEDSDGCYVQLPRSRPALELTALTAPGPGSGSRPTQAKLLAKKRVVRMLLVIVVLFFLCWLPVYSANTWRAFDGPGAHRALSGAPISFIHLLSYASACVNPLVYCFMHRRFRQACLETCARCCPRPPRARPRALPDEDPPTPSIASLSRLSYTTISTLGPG

Mu-type opioid receptor [9] = target: T3, Mu-type opioid receptor; experiment: as §2; type: functional, cell-based; how it was run: as §1
[10] = target: Delta-type opioid receptor (Mus musculus, UniProt P32300); experiment: Agonist activity at delta opioid receptor by inhibition of muscle contraction in electrically stimulated isolated mouse vas deferens; type: functional, tissue-based
Chain of Delta-type opioid receptor (Mus musculus, UniProt P32300) (P32300 whole entry): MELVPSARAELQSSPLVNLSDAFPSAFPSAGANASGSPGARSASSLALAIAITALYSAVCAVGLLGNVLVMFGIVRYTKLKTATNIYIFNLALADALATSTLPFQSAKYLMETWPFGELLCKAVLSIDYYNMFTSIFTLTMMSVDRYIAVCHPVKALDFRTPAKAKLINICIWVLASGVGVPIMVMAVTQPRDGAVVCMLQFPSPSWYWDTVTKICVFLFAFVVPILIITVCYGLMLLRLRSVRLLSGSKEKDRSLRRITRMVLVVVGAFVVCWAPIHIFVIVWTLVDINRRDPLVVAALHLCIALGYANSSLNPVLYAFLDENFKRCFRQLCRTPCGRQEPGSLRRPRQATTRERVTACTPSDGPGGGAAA
How it was run: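 Male ICR mouse vasa deferentia in 20-mL baths, 0.5 g tension, oxygenated Mg-free Krebs at 37 °C; field stimulation 0.1 Hz, 2.0 ms single pulses, supramaximal voltage. Tissue integrity checked with DPDPE (10 nM). Compound added cumulatively until maximal inhibition. Inhibition taken as mean contraction height for 1 min before dosing versus height 3 min after. IC50 from Hill-equation fit by nonlinear least squares.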

Mu-type opioid receptor [11] = target: Mu-type opioid receptor (Cavia porcellus, UniProt P97266); experiment: Agonist activity at mu opioid receptor by inhibition of muscle contraction in electrically stimulated isolated guinea pig ileum; type: functional, tissue-based
Chain of Mu-type opioid receptor (Cavia porcellus, UniProt P97266) (P97266 whole entry): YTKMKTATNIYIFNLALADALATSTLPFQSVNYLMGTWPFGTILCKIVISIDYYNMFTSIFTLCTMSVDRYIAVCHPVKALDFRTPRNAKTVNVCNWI
How it was run: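 Longitudinal muscle–myenteric plexus strips from male Hartley guinea pig ileum, 1 g tension, oxygenated Krebs at 37 °C, 15 min equilibration. Stimulated at 0.1 Hz, 0.4 ms, supramaximal voltage. Integrity checked with PL-017 (10 nM). Compound added until maximal inhibition. Inhibition taken as contraction height 1 min before versus 3 min after dosing. IC50 from Hill-equation fit.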

T1 sequence (P41143 whole entry): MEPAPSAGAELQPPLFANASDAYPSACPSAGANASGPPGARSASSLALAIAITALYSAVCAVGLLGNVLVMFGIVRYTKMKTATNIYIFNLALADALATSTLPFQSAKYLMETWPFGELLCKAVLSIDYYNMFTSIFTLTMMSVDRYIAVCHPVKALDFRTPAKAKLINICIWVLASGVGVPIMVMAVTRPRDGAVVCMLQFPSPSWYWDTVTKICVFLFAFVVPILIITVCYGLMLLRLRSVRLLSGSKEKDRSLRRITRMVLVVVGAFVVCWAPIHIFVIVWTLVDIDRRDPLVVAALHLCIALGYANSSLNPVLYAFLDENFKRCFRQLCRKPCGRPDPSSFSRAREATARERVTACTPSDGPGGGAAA

Row | Compound | Emax [1] [%] | Emax [2] [%] | Activity [3] [%] | IC50 [5] [nM] | Ki [5] [nM] | IC50 (Mu-type opioid receptor [6]) [nM] | Ki (Mu-type opioid receptor [6]) [nM] | IC50 [7] [nM] | Ki [7] [nM] | IC50 [8] [nM] | Ki [8] [nM] | EC50 [1] [nM] | EC50 (Mu-type opioid receptor [9]; read-out: EC50) [nM] | IC50 [10] [nM] | IC50 (Mu-type opioid receptor [11]) [nM] | other results
1 | CCCC[C@H](NC(=O)[C@H](CC(=O)O)NC(=O)[C@H](Cc1ccccc1)NN[C@@H](Cc1ccccc1)C(=O)NCC(=O)N[C@H](C)C(=O)N[C@@H](Cc1ccc(O)cc1)C(=O)O)C(=O)N[C@H](Cc1cn(C(=O)OC(C)(C)C)c2ccccc12)C(=O)O | 100 | 170 | 0 | – | – | – | – | – | – | – | – | – | – | – | – | Ke [4]: 6.5 nM
2 | CCCC[C@H](NC(=O)[C@@H](Cc1c[nH]c2ccccc12)NC(=O)OC(C)(C)C)C(=O)N[C@@H](CC(=O)O)C(=O)N[C@@H](Cc1ccccc1)C(=O)NNC(=O)[C@H](Cc1ccccc1)NC(=O)CNC(=O)[C@@H](C)NC(=O)[C@@H](N)Cc1ccc(O)cc1 | – | – | – | 93.3 | 45 | 64.6 | 31 | 35500 | > 10000 | 10000 | > 10000 | 74 | 210 | 24 | 460 | –
3 | CCCC[C@H](NC(=O)[C@H](Cc1c[nH]c2ccccc12)NC(C)=O)C(=O)N[C@@H](CC(=O)O)C(=O)N(C)[C@@H](Cc1ccccc1)C(=O)NNC(=O)[C@H](Cc1ccccc1)NC(=O)CNC(=O)[C@@H](C)NC(=O)[C@@H](N)Cc1ccc(O)cc1 | – | – | – | – | 5.2 | – | 5.3 | – | – | – | – | – | – | 5.1 | 62 | Log IC50 [5]: -7.97; Log IC50 (Mu-type opioid receptor [6]): -7.96; EC50 ([1]; cho): 0.53 nM; EC50 (Mu-type opioid receptor [9]; cho, read-out: EC50): 5.2 nM
4 | CCCC[C@H](NC(=O)[C@@H](Cc1c[nH]c2ccccc12)NC(=O)OC1C2CC3CC(C2)CC1C3)C(=O)N[C@@H](CC(=O)O)C(=O)N[C@@H](Cc1ccccc1)C(=O)NNC(=O)[C@H](Cc1ccccc1)NC(=O)CNC(=O)[C@@H](C)NC(=O)[C@@H](N)Cc1ccc(O)cc1 (some centres not stated) | – | – | – | 7.76 | 3.4 | 37.2 | 16 | 575 | 560 | 933 | 930 | 5.6 | 240 | 84 | 1200 | –
5 | CCCC[C@@H](C(=O)N[C@@H](Cc1cn(C(C)=O)c2ccccc12)C(=O)O)N(C(=O)Nc1ccccc1Cl)C(=O)[C@H](CC(=O)O)NC(=O)[C@H](Cc1ccccc1)N(C)N[C@@H](Cc1ccccc1)C(=O)NCC(=O)N[C@H](C)C(=O)N[C@@H](Cc1ccc(O)cc1)C(=O)O | 81 | 33 | 0 | – | – | – | – | – | – | – | – | – | – | – | – | Ke [4]: 150 nM
6 | CCCC[C@H](NC(=O)[C@H](N)Cc1c[nH]c2ccccc12)C(=O)N[C@@H](CC(=O)O)C(=O)N[C@@H](Cc1ccccc1)C(=O)NNC(=O)[C@H](Cc1ccccc1)NC(=O)CNC(=O)[C@@H](C)NC(=O)[C@@H](N)Cc1ccc(O)cc1 | – | – | – | 3.24 | 1.4 | 1.2 | 0.51 | 10200 | 10000 | 9330 | 9300 | 9.4 | 9.6 | 26 | 81 | EC50 (Mu-type opioid receptor [9]; read-out: Log EC50 (converted)): 9.77 nM
7 | CCCC[C@H](NC(=O)[C@H](Cc1c[nH]c2ccccc12)NC(=O)OC(C)(C)C)C(=O)N[C@@H](CC(=O)O)C(=O)N[C@@H](Cc1ccccc1)C(=O)NNC(=O)[C@H](Cc1ccccc1)NC(=O)CNC(=O)[C@@H](C)NC(=O)[C@@H](N)Cc1ccc(O)cc1 | – | – | – | 138 | 59 | 55 | 24 | 4070 | 4100 | 3980 | 3800 | 27 | 9.5 | 230 | 55 | –
8 | CCCC[C@H](NC(=O)[C@H](CC(=O)O)NC(=O)[C@H](Cc1ccccc1)NN[C@@H](Cc1ccccc1)C(=O)NCC(=O)N[C@H](C)C(=O)N[C@@H](Cc1ccc(O)cc1)C(=O)O)C(=O)N[C@H](Cc1cn(C(=O)OC2C3CC4CC(C3)CC2C4)c2ccccc12)C(=O)O (some centres not stated) | 61 | 60 | 0 | – | – | – | – | – | – | – | – | – | – | – | – | –
9 | CCCC[C@H](NC(=O)[C@H](Cc1c[nH]c2ccccc12)NC(C)=O)C(=O)N[C@@H](CC(=O)O)C(=O)N[C@@H](Cc1ccccc1)C(=O)NNC(=O)[C@H](Cc1ccccc1)NC(=O)CNC(=O)[C@@H](C)NC(=O)[C@@H](N)Cc1ccc(O)cc1 | – | – | – | 53.7 | 23 | 61.7 | 26 | – | – | 1320 | 1300 | 54 | 76 | 36 | 28 | –
10 | CCCC[C@H](NC(=O)[C@H](CC(=O)O)NC(=O)[C@H](Cc1ccccc1)NN[C@@H](Cc1ccccc1)C(=O)NCC(=O)N[C@H](C)C(=O)N[C@@H](Cc1ccc(O)cc1)C(=O)O)C(=O)N[C@@H](Cc1cn(C(=O)OC(C)(C)C)c2ccccc12)C(=O)O | 54 | 83 | 0 | – | – | – | – | – | – | – | – | – | – | – | – | Ke [4]: 14 nM
11 | CCCC[C@@H](C(=O)N[C@@H](CC(=O)O)C(=O)N[C@@H](Cc1ccccc1)C(=O)NNC(=O)[C@H](Cc1ccccc1)NC(=O)CNC(=O)[C@@H](C)NC(=O)[C@@H](N)Cc1ccc(O)cc1)N(C)C(=O)[C@@H](Cc1c[nH]c2ccccc12)NC(=O)OC(C)(C)C | – | – | – | 2 | 0.82 | 47.9 | 20 | 1910 | 1900 | 1550 | 1500 | 26 | 0.64 | 42 | – | –
12 | CCCC[C@H](NC(=O)[C@@H](Cc1c[nH]c2ccccc12)NC(=O)OC12CC3CC(CC(C3)C1)C2)C(=O)N[C@@H](CC(=O)O)C(=O)N[C@@H](Cc1ccccc1)C(=O)NNC(=O)[C@H](Cc1ccccc1)NC(=O)CNC(=O)[C@@H](C)NC(=O)[C@@H](N)Cc1ccc(O)cc1 | – | – | – | 0.417 | 0.23 | 195 | 88 | 851 | 840 | 562 | 560 | 27 | 10 | 38 | 640 | –
13 | CC(=O)N[C@@H](Cc1c[nH]c2ccccc12)C(=O)N[C@@H](CCCCNC(=O)Nc1ccccc1Cl)C(=O)N[C@@H](CC(=O)O)C(=O)N(C)[C@@H](Cc1ccccc1)C(=O)NNC(=O)[C@H](Cc1ccccc1)NC(=O)CNC(=O)[C@@H](C)NC(=O)[C@@H](N)Cc1ccc(O)cc1 | – | – | – | – | 0.48 | – | 0.92 | – | – | – | – | – | – | 26 | 200 | Log IC50 [5]: -8.95; Log IC50 (Mu-type opioid receptor [6]): -8.67; Ki ([7]; hek293): 1000 nM; Log IC50 ([7]; hek293): -5.99; Ki ([8]; hek293): 1700 nM; Log IC50 ([8]; hek293): -5.76; EC50 ([1]; cho): 1.3 nM; EC50 (Mu-type opioid receptor [9]; cho, read-out: EC50): 15 nM
